# Test results published in the RNAGym collection of RNA variant scans (doi:10.1126/science.aae0568).
# Variants at the floor of the assay were thinned out.
# B1: tRNA (parent)
# chain: GUUCCGUUGGCGUAAUGGUAACGCGUCUCCCUCCUAAGGAGAAGACUGCGGGUUCGAGUCCCGUACGGAACG
# Variants of: B1
# Test: yeast fitness relative to wild type (ratio to wild type); higher = fitter; tRNA-Arg(CCU), competitive growth, 37 C, YPD
# Outline: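 Variants of the tRNA-Arg(CCU) gene were chemically synthesised with a 3% per-site mutation rate across 69 sites and placed at the native genomic locus in Saccharomyces cerevisiae. Six parallel replicates of the pooled strains were competed in YPD at 37°C for 24 hours, and gene amplicons from the start and end populations were read by 100-nucleotide paired-end sequencing. Darwinian fitness relative to wild type was derived from changes in genotype frequencies. Genotypes required ≥ 100 starting reads, and estimates < 0.5 were set to 0.5.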
row,Variant,yeast fitness
1,C4G C55U G68C,0.56
2,C4G U8G C60A U64A C66U,0.711
3,C4G G18A C30U,0.57
4,C4G U7A C31G U59A,≤ 0.5
5,C4G C34A C66U,≤ 0.5
6,C4G C33G A42U U47G U54A C61A,≤ 0.5
7,C4G G9A G10C C29A A37G G50U U59G,≤ 0.5
8,C4G G58A G67U A69C,0.542
9,C4G C30G A69U,≤ 0.5
10,C4G U13C G23U G48C G50A,≤ 0.5
11,C4G C27G A65U G68U,0.562
12,C4G C24U U47C,0.673
13,C4G C30A A70U,0.695
14,C4G C49A G56C C61U,0.609
15,C4G G9A G50C G67A,≤ 0.5
16,C4G G23C C60G,≤ 0.5
17,C4G C34G A65G,≤ 0.5
18,C4G G50C C55G C62G,≤ 0.5
19,C4G G18C G63A,≤ 0.5
20,C4G G6A A21C U53A U54A,≤ 0.5
21,C4G G12A U19C C29G A57G C61A A65C C66U,0.634
22,C4G U7G A21C,≤ 0.5
23,C4G G17A G51A C66U,≤ 0.5
24,C4G C29A C34U A36U,0.578

row,Variant,yeast fitness
1,C4G U8A G18C U32A U47C U54C,≤ 0.5
2,C4G C29G C49U,0.588
3,C4G G17A C29U C66U,≤ 0.5
4,C4G G9C G38C G68A,≤ 0.5
5,C4G U7G G12C A20U C34A G41C A45C U47A C55A,≤ 0.5
6,C4G G9A U28C G39A,≤ 0.5
7,C4G U7A G9A C11U C30G C62A,0.628
8,C4G C34G A42U C61U,0.646
9,C4G U8C U16A A21C C24G A37U C49U C55U,≤ 0.5
10,C4G C30U G63C,0.628
11,C4G G41A C66U,0.525
12,C4G G23C G56C,≤ 0.5
13,C4G U13C A70G,0.618
14,C4G U8C U47A,≤ 0.5
15,C4G U7G G12C,≤ 0.5
16,C4G U7A U26A A40C A42G G58C G68A,≤ 0.5
17,C4G G10C C24U C34U A36U C46A,≤ 0.5
18,C4G U7G C34A,≤ 0.5
19,C4G C29U G56A A65C A70C,0.77
20,C4G U7G U59G G63C,≤ 0.5
21,C4G G23C C29U,0.501
22,C4G G9C G41A C55U U59A A70U,0.545
23,C4G C49U G52A,0.55
24,C4G C29G C46U,≤ 0.5

row,Variant,yeast fitness
1,C4G G9A G10C C29A G50U U59G,0.599
2,C4G G6C A40U A45G C55A,≤ 0.5
3,C4G G23C C61U,≤ 0.5
4,C4G U16C A70C,0.709
5,C4G G18A C30U C60G,0.515
6,C4G C27U C31U,0.652
7,C4G C34G U47A C49A A65G,0.519
8,C4G C29A C60U C61G,≤ 0.5
9,C4G G9C G10A C24U,≤ 0.5
10,C4G C29A C33G A45C G67C,≤ 0.5
11,C4G C34U G67A A69U,≤ 0.5
12,C4G U7A G10C A20C C46G,≤ 0.5
13,C4G G17A G52A,≤ 0.5
14,C4G G10A A69U,0.625
15,C4G C24U C62A C66U,≤ 0.5
16,C4G G6A C46U A69C,0.536
17,C4G C30G C33A A70G,≤ 0.5
18,C4G G23C G52A U54C,≤ 0.5
19,C4G C55A A57U,≤ 0.5
20,C4G C34G A42U C61U C66U,≤ 0.5
21,C4G C30U G41A,0.532
22,C4G G18C A65U,≤ 0.5
23,C4G C34G A40G,0.57
24,C4G G38C G63A G68C A69G,≤ 0.5

row,Variant,yeast fitness
1,C4G G10A A42C U54G,≤ 0.5
2,C4G G6C C29G G63C,≤ 0.5
3,C4G C34U C49A G68C,≤ 0.5
4,C4G U13C C60G A65U,≤ 0.5
5,C4G C27U,0.789
6,C4G C27A,0.734
7,C4G C34A U54C,0.54
8,C4G C27A A36G,0.534
9,C4G C61G,0.659
10,C4G C61U,0.935
11,C4G C27G C30G C49U C60U G63C,0.562
12,C4G G6A G23A A43G,≤ 0.5
13,C4G G12A,0.781
14,C4G C27U G41C A42C,≤ 0.5
15,C4G U13A A21C U35A A65C,≤ 0.5
16,C4G G17A A20C C61U,≤ 0.5
17,C4G G10A C22G C55A,0.555
18,C4G C27A G48A,0.571
19,C4G G17A U26C A40G A70C,0.793
20,C4G G18C C33G G41A,≤ 0.5
21,C4G G12C A40G,≤ 0.5
22,C4G U8A G12A A57G,≤ 0.5
23,C4G U16C C27G A40G G48A A57C C62U,0.537
24,C4G U8C U16A A21C C24G A37U C55U,≤ 0.5

row,Variant,yeast fitness
1,C4G U8A G12A G48A A69C A70U,0.561
2,C4G C30A A42C A69U,≤ 0.5
3,C4G G39A A65C,≤ 0.5
4,C4G G39A A65U,0.576
5,C4G C30U A40G C60G,≤ 0.5
6,C4G C27U C29G,≤ 0.5
7,C4G C55U G63A G68C,≤ 0.5
8,C4G G9A G10C C29A G50U U59G A69U,≤ 0.5
9,C4G G9A A21C C22A C66U,0.559
10,C4G G39A U53A,≤ 0.5
11,C4G C27U G58A,0.61
12,C4G G44A A45C,≤ 0.5
13,C4G G17A U28A C31G A57G C62U,≤ 0.5
14,C4G U8C G25A A42U A70U,≤ 0.5
15,C4G C29A C30U C62G U64A,≤ 0.5
16,C4G C33G U35C U59A A69U,≤ 0.5
17,C4G G58A U64A,≤ 0.5
18,C4G G25A C60G C62G,0.57
19,C4G C60G C61U,≤ 0.5
20,C4G G18C G51A,≤ 0.5
21,C4G G12U A14C C49U A65U,≤ 0.5
22,C4G G50A C55U,≤ 0.5
23,C4G G44C U47A,0.592
24,C4G G12A C30U G63A G68C,0.574

row,Variant,yeast fitness
1,C4G C34U C49A,0.61
2,C4G C46U G48A,1.04
3,C4G G52C A57C G63C,≤ 0.5
4,C4G C30G U32C,≤ 0.5
5,C4G C60G G68C,0.622
6,C4G U8G C27G G48C,≤ 0.5
7,C4G U7G G9A A20G C22A G41A A69C,≤ 0.5
8,C4G G6A C11U C29A G63A A70G,≤ 0.5
9,C4G C29G C61U,0.562
10,C4G U7A G9C G17C G48A,≤ 0.5
11,C4G G17A C66U,0.596
12,C4G C60A,0.642
13,C4G C46G,0.854
14,C4G U7G G10C C24U C29A A45U C46G U47A G50A U64G,≤ 0.5
15,C4G U8A G12A C22U G48A A69C,0.522
16,C4G G9C A42U C55G,≤ 0.5
17,C4G G17U G23A C55A C61A,≤ 0.5
18,C4G U7A U26A A40C A42G G58C,≤ 0.5
19,C4G G67A A70G,0.665
20,C4G G25A,0.894
21,C4G U8C C49A,≤ 0.5
22,C4G U8C A15G G23A C34G G67A,≤ 0.5
23,C4G G9A G39A A65U A69U,≤ 0.5
24,C4G C30G A40G A65C,≤ 0.5

row,Variant,yeast fitness
1,C4G C61G G63C A70G,0.516
2,C4G G10A G41C,≤ 0.5
3,C4G U7A U59A,0.621
4,C4G U7C C27A A43U U59G,≤ 0.5
5,C4G C66G,0.671
6,C4G C66U,0.836
7,C4G G9C C22A,≤ 0.5
8,C4G C30G A42C C55G,≤ 0.5
9,C4G U8C C24G A42C C61G,≤ 0.5
10,C4G G10A G41C C62G,0.572
11,C4G G18C G68C,0.636
12,C4G C33U A43C,≤ 0.5
13,C4G G10A C29U C46G,≤ 0.5
14,C4G U7A U19C A20C U53C,≤ 0.5
15,C4G U8A G12A,0.6
16,C4G U7C C24U A65G,0.857
17,C4G C30G C33G C66U,≤ 0.5
18,C4G U8C G17A C27G A36U C62G,0.607
19,C4G G18C,0.599
20,C4G G9C C33G,0.674
21,C4G C30U C49U,0.604
22,C4G G67A A69C,≤ 0.5
23,C4G C31G A40G C62A,≤ 0.5
